In test [1] the target is T1, IdeS (Streptococcus pyogenes, UniProt Q9F1R7).
T1 sequence (Q9F1R7 30-339): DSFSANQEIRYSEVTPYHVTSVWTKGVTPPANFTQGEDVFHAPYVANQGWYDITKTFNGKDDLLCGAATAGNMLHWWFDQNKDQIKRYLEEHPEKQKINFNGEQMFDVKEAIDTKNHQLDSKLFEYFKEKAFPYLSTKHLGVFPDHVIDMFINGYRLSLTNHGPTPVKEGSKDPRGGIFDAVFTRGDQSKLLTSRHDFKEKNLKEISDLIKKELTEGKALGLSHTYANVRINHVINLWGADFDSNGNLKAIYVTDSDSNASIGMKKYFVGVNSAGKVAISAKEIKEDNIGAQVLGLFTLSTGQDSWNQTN
Particulars: cited from earlier work.

Test [2] deals with T2, papain (Carica papaya, UniProt P00784).
T2 sequence (P00784 134-345): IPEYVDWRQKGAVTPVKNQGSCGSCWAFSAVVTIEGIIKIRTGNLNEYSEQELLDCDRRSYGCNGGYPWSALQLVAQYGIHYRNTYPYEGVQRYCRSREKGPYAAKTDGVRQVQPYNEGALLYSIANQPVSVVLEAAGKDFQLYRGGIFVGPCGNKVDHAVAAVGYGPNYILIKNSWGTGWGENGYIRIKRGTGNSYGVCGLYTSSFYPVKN
Briefly: Papain activity assay. It is filed as biochemical. Conditions: papain 0.9 μM, 4.8 × 10^3 molar excess of peptide/analogue. In a few lines: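 Papain was taken up in pH 6.2 phosphate buffer with EDTA and DTT. It was preincubated 10 min at RT with test compound (stock 30 mM in 50% DMSO/phosphate pH 6.2). Substrate (stock 100 mM in DMSO) was added, then 2 h at 37 °C. Reactions were stopped with glacial acetic acid and cleavage read as Abs405. Duplicates were run on two separate occasions.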

Test [3] addresses T3, streptococcal cysteine protease SpeB (Streptococcus pyogenes serotype M1, UniProt P0C0J1).
T3 sequence (P0C0J1 146-398): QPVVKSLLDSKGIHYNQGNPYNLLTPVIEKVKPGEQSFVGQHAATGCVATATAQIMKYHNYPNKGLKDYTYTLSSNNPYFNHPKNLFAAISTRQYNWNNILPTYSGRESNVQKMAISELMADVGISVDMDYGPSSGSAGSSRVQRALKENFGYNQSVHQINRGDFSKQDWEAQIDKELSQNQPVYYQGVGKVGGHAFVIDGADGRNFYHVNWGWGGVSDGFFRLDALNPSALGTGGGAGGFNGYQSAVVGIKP
Briefly: SpeB activity assay. It counts as biochemical, S. pyogenes. Particulars: SpeB 0.28 μM, 4.8 × 10^3 molar excess of peptide/analogue. In a few lines: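 SpeB was purified from S. pyogenes strain 5448 culture medium by ammonium sulfate precipitation and ion exchange. It was activated with 2 mM DTT for 30 min at 37 °C, and active amount was set by E-64 active-site titration. Enzyme was preincubated 15 min at RT with test compound (stock 30 mM in 50% DMSO/phosphate pH 7.4). BPFA was then added (1 mM solution, 0.1 M phosphate pH 6) and OD405 change recorded. Triplicates.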

In test [4] the target is T2, papain. Briefly: Determination of inhibition constants. It counts as biochemical. Conditions: 5 μM papain, Nα-benzoyl-DL-arginine 4-nitroanilide 0.25-6 mM. In a few lines: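 Initial velocities were measured with or without inhibitor at Nα-benzoyl-DL-arginine 4-nitroanilide 6, 3, 1, 0.5 or 0.25 mM and 5 μM papain. Ki was derived by nonlinear regression fitted to a competitive inhibition model.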

For test [5], the target named is T1, IdeS. It counts as biochemical. Conditions: for inhibitory activity toward IdeS (Figure 4): IdeS 0.8 μM, 4.8 × 10^3 molar excess of peptide/analogue, IgG1 substrate. In a few lines:
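Recombinant His-Trx-IdeS was expressed in E. coli BL21, the tag removed with TEV protease, and purified by Ni2+-resin and size exclusion. Enzyme was preincubated with test compound (stock 30 mM in 50% DMSO/phosphate pH 7.4) 15 min at RT. Human IgG1 was added, then 20 min at 37 °C, stopped with iodoacetamide. Protein A-CM5 SPR was read at 190 s post-injection against no-enzyme controls, converted to fraction active IdeS via a standard curve. Triplicates.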

Structures are written as SMILES. “Also recorded” adds a separate entry of the source. Where a SMILES comes first, the peptide text is derived from it. The star is where a group is joined. Cbz = O=C(OCc1ccccc1)*; CHN2 = [N-]=[N+]=C*

On to `CC(C)C[C@H](NC(=O)C1OC1C(=O)O)C(=O)NCCCCN=C(N)N` (stereo in doubt) [E64, 1-[N-[(3-trans-carboxyoxirane-2-carbonyl)-L-leucyl]amino]-4-guanidinobutane], for which, on IdeS [1], the “inhibition of IdeS by known inhibitors” value is listed as “not inhibited”.
Regarding `CC(C)C[C@H](N)C(=O)NCC(=O)N1CCC[C@@H](N2CCC[C@H]2C(N)=O)C1` [(R)-LGpipP], the “inhibitory effect on papain activity (Figure 5B)” value (from here on “inhibitory effect … (Figure 5B)”) on papain [2] was “most active analogue”. The “inhibitory effect on SpeB activity (Figure 5A)” value (from here on “inhibitory effect … (Figure 5A)”) in test [3] was “inhibited SpeB activity”.
For the molecule `CC(C)C[C@H](N)C(=O)N1CCC[C@@H](NCC(N)=O)C1` [(R)-LpipG, (−)-2-[(1-L-Leucinyl-(R)-piperidin-3-yl)amino]acetamide], the “inhibitory effect … (Figure 5B)” value on papain [2] is reported as “hardly affecting papain”. The “inhibitory effect … (Figure 5A)” value in test [3] is on record as “do not inhibit SpeB”. The “effect on initial velocities of papain activity” value at papain [4] is “remained unchanged”. The “inhibitory activity toward IdeS (Figure 4)” value at IdeS [5] is “most potent inhibitors; also recorded: potent inhibitors of IdeS”.
In the case of `NC(=O)[C@@H]1CCCN1C(=O)CN[C@@H]1CCCNC1` [(R)-pipGP], on papain [2], the “inhibitory effect … (Figure 5B)” value was “even more active toward papain”. The “inhibitory effect … (Figure 5A)” value in test [3] is “no inhibitory activity”. Moreover, the “inhibitory activity toward IdeS (Figure 4)” value against IdeS [5] is “most potent inhibitors; also recorded: most active inhibitors of IdeS”.
As for `CC(C)C[C@H](N)C(=O)NCC(=O)N1CCC[C@H](N2CCC[C@H]2C(N)=O)C1` [(S)-LGpipP], the “inhibitory effect … (Figure 5A)” value in test [3] is reported as “inhibited SpeB activity”.
With `CCN(CC(N)=O)[C@H]1CCCN(C(=O)[C@H](CC(C)C)NC(=O)[C@@H](N)CC(C)C)C1` [(S)-LLpipEtG], the “inhibitory effect … (Figure 5A)” value in test [3] is recorded as “clearly improved degree of inhibition”.
On to `CC(C)C[C@H](N)C(=O)N1CCC[C@H](NCC(=O)N2CCC[C@H]2C(N)=O)C1` [(S)-LpipGP], for which the “inhibitory effect … (Figure 5B)” value against papain [2] is reported as “even more active toward papain”. Further, the “inhibitory effect … (Figure 5A)” value in test [3] was “no inhibitory activity”. In addition, the “inhibitory activity toward IdeS (Figure 4)” value on IdeS [5] was “most potent inhibitors; also recorded: most active inhibitors of IdeS”.
With `NC(=O)CN[C@H]1CCCNC1` [(S)-pipG, (+)-2-((S)-Piperidin-3-ylamino)acetamide], the “inhibitory effect … (Figure 5B)” value against papain [2] was “hardly affecting papain”. Further, the “inhibitory effect … (Figure 5A)” value in test [3] is “do not inhibit SpeB”. The “effect on initial velocities of papain activity” value at papain [4] is on record as “remained unchanged”. Also, at IdeS [5], the “inhibitory activity toward IdeS (Figure 4)” value is given as “most potent inhibitors; also recorded: potent inhibitors of IdeS”. Further, the “ligand efficiency (LE) for IdeS inhibition” value on IdeS [5] (binding energy per atom considered) is “most favorable peptide analogue in the series”.
Regarding `NC(=O)[C@@H]1CCCN1C(=O)CN[C@H]1CCCNC1` [(S)-pipGP], the “inhibitory activity toward IdeS (Figure 4)” value on IdeS [5] is “most potent inhibitors”.
Turning to `Cc1ccc(S(=O)(=O)N[C@@H](CCCCN)C(=O)CCl)cc1` [TLCK, tosyl lysyl chloromethyl ketone], the “inhibition of IdeS by known inhibitors” value on IdeS [1] was “reported to inhibit IdeS”.
In the case of `Cc1ccc(S(=O)(=O)N[C@@H](Cc2ccccc2)C(=O)CCl)cc1` [TPCK, tosyl phenylalanyl chloromethyl ketone], the “inhibition of IdeS by known inhibitors” value at IdeS [1] is “reported to inhibit IdeS”.
In the case of `CC(C)CC(NC(=O)OCc1ccccc1)C(=O)NC(C(=O)NCC(=O)C=[N+]=[N-])C(C)C` (stereo not drawn) [Z-LVG CHN2, N-benzyloxycarbonyl-leucyl-valyl-glycine diazomethylketone] (Cbz-Leu-Val-Gly-CHN2; configuration not given here), the “inhibition of IdeS by known inhibitors” value on IdeS [1] was “reported to inhibit IdeS”.

Values taken from article PMC3310199 (Journal of Medicinal Chemistry, 2012).
